Most compounds without a hit are left out; they make up all but 1.3% or so of the library.
HKDC1 inh: blocks human hexokinase HKDC1 activity. Q2TB90. recombinant HKDC1, G6PDH/diaphorase resazurin coupled fluorescence. inhibition, % at 20 µM. hit rate 0.16% among 340,000. AID 493160;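 active = inhibition above about 35% when tested at 20 µM, limit read from the data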
Target sequence (Q2TB90 whole entry, looked up): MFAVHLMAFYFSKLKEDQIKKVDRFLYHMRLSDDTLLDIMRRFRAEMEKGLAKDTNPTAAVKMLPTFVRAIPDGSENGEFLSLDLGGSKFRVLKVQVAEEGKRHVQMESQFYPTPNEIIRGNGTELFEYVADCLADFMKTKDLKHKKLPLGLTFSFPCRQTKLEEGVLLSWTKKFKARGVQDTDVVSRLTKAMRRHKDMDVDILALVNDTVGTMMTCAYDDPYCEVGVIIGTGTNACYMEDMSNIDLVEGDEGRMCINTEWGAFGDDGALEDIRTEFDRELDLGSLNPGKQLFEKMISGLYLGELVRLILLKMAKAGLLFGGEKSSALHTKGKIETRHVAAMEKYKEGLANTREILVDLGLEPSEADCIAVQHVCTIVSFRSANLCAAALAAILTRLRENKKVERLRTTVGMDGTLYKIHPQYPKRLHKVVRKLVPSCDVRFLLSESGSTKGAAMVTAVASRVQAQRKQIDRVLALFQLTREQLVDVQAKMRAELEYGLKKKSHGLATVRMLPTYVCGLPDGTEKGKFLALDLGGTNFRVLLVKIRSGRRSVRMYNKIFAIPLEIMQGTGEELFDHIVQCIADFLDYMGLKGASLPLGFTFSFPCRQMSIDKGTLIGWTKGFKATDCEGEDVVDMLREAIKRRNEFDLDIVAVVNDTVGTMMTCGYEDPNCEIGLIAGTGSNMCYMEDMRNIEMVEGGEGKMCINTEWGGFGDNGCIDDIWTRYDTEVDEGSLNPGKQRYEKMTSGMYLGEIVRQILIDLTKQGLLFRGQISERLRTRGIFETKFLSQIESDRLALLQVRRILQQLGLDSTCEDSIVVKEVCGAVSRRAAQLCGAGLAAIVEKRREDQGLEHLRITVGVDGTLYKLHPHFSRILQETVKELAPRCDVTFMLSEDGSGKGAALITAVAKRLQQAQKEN
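Assay system: in-house recombinant HK5 (HKDC1) enzyme. Input: HKDC1 at 5 µg/mL. Medium: Tris pH 8.0 buffer with MgCl2, Tween-20, BSA, BME. Dosing: single 20 µM dose. Schedule: 90 min reaction incubation at room temperature, dark. Signal: resazurin-to-resorufin fluorescence via G6PDH and diaphorase coupling, 525/613 nm. Controls: DMSO-enzyme wells negative, buffer-substituted wells positive.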
Diaphorase act: counter-screen for diaphorase-based assays: diaphorase activators and chemical reducers. AID 1229. hit rate 0.005% among 190,000. Diaphorase/resazurin coupled assay, resorufin fluorescence, 16 min; active compounds read high; 1 = vehicle wells, 0 = NADH-free wells. activation factor at 20 µM;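 active = diaphorase activity raised at least twofold by the compound at 20 µM; inactive = activation factor below 2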
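Assay system: bacterial diaphorase enzyme (C. kluyveri) / Input: enzyme 0.07 U/mL final / Medium: 50 mM HEPES pH 7.4 with 4.542 mM MgCl2, 0.005% Tween 20 / Doses: single compound dose of 20 µM, 1% DMSO final / Incubation: 16 min enzyme reaction, ambient temperature / Signal: fluorescence, excitation 544 nm and emission 590 nm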
G6PDH CS: L. mesenteroides G6PDH inhibition counter-screen. Purified L. mesenteroides G6PDH, diaphorase/resazurin coupled fluorescence, 45 min. inhibition, % at 5 µM. hit rate 0.12% among 200,000. AID 1020; in the data active = inhibition above about 50%
Diaphorase inh: diaphorase inhibition or chemical oxidation counter-screen. hit rate 0.69% among 190,000. diaphorase resazurin-to-resorufin fluorescence, NADH, 16 min; bacterial (C. kluyveri) enzyme, not human. AID 1217. inhibition, % at 20 µM;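 active = primary screen inhibition at 20 µM above a set limit, cut at about 50% in these data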
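Assay system: diaphorase enzyme from Clostridium kluyveri; Input: enzyme working solution with 0.14 U/mL diaphorase; Timing: 16 min at room temperature; Technique: resorufin fluorescence, excitation 544 nm, emission 590 nm; Benchmarks: positive control minus NADH, DMSO neutral control.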
TbHK1 inh: T. brucei hexokinase 1 inhibition; recombinant TbHK1, G6PDH-coupled NADH A340; inhibition, % at 10 µM; hit rate 0.11% among 220,000;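 active = inhibition of 50% or more in the single-dose primary screen; inactive = inhibition below 50%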
PfG6PD inh: PfG6PD (Plasmodium falciparum) enzyme inhibition | PfGluPho enzyme, NADPH resazurin-diaphorase fluorescence | inhibition, % at 20 µM | hit rate 0.78% among 350,000;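 active = inhibition reaching at least a set limit at 20 µM in the primary screen, cut at about 59% in these data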
HKDC1 act conf: confirmation of human HKDC1 activators; shares compounds with HKDC1 inh; inhibition, % at 20 µM; recombinant HKDC1, G6PDH/diaphorase resazurin fluorescence; active compounds read low; hit rate 14% among 740;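 active = inhibition at or below a set negative limit, negative inhibition meaning the enzyme was activated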
A number is an active result.

Cc1nc2c(c(=O)c3ccccc3n2C)c(=O)n1-c1ccccc1 was read as HKDC1 inh 51, TbHK1 inh inactive, PfG6PD inh inactive and HKDC1 act conf inactive.
For CC(=O)C1=C(c2cccc([N+](=O)[O-])c2)N(C(C)=O)n2c(C)nnc2S1 the results were HKDC1 inh inactive, Diaphorase act inactive, G6PDH CS inactive, Diaphorase inh inactive, TbHK1 inh inactive, PfG6PD inh inactive and HKDC1 act conf -387.4.
Screening COC1(NS(=O)(=O)c2ccc(Br)cc2)C(C)=CC(=O)C=C1C returned HKDC1 inh 50, Diaphorase act inactive, G6PDH CS inactive, Diaphorase inh 52, TbHK1 inh inactive, PfG6PD inh inactive and HKDC1 act conf inactive.
Screening CCc1nc2sc3c(=O)[nH]cnc3c2c2c1CSC(C)(C)C2 returned HKDC1 inh 37.4, TbHK1 inh inactive, PfG6PD inh inactive and HKDC1 act conf inactive.
Cc1cc(C)cc(-n2c(SCC(=O)Nc3cccc(S(=O)(=O)NC4=NCCCCC4)c3)nc3ccccc3c2=O)c1 was read as HKDC1 inh inactive, Diaphorase act inactive, G6PDH CS inactive, Diaphorase inh inactive, TbHK1 inh inactive and PfG6PD inh inactive.
`O=C(NCCCn1ccnc1)/C(=C\c1ccccc1Cl)NC(=O)c1ccccc1` gave HKDC1 inh inactive and PfG6PD inh inactive.
Screening COc1ccc(CCn2c(Br)nc3c2c(=O)[nH]c(=O)n3C)cc1 returned HKDC1 inh inactive, Diaphorase act inactive, G6PDH CS inactive, Diaphorase inh inactive, TbHK1 inh inactive and PfG6PD inh inactive.
CN1CCN(C2=C(Cl)C(=O)N(C3CCCCC3)C2=O)CC1 was read as HKDC1 inh inactive, Diaphorase act inactive, G6PDH CS inactive, Diaphorase inh inactive, TbHK1 inh inactive and PfG6PD inh inactive.
Screening COc1ccc(CN2CCn3nc(C(=O)NC(C)C)cc3C2=O)cc1 returned HKDC1 inh inactive, Diaphorase act inactive, G6PDH CS inactive, Diaphorase inh inactive, TbHK1 inh inactive, PfG6PD inh inactive and HKDC1 act conf inactive.
`O=C(Nc1ccc(Cl)c(Cl)c1)Nc1nnc(-c2ccncc2)s1` gave HKDC1 inh 41, Diaphorase act inactive, G6PDH CS inactive, Diaphorase inh inactive, TbHK1 inh inactive, PfG6PD inh inactive and HKDC1 act conf inactive.
`COc1ccc(N2C(=O)C3CC(C)=C(C)CC3C2=O)c(OC)c1` (stereo not given) gave HKDC1 inh inactive, Diaphorase act inactive, G6PDH CS inactive, Diaphorase inh inactive, TbHK1 inh inactive and PfG6PD inh inactive.
`CCC(C(=O)OCc1csc(CC(=O)Nc2ccccc2C)n1)c1ccccc1` (stereo not given) gave HKDC1 inh inactive and PfG6PD inh inactive.
`N#Cc1ccc(CSc2nnc(NC(=O)c3ccc4ncsc4c3)s2)cc1` gave HKDC1 inh 51, Diaphorase act inactive, G6PDH CS inactive, Diaphorase inh inactive, TbHK1 inh inactive, PfG6PD inh inactive and HKDC1 act conf inactive.
`CC(=O)Nc1ccc(S(=O)(=O)NCCC(=O)OC(C)C(=O)c2ccc(C)cc2)cc1` (stereo not given) gave HKDC1 inh 35.4, PfG6PD inh inactive and HKDC1 act conf inactive.
Screening Cc1cc(OCC(=O)NCc2ccncc2)c2c(C)c(C)c(=O)oc2c1 returned HKDC1 inh inactive and PfG6PD inh inactive.
For Cc1cccc(C)c1Nc1nnc(SCc2cn3cccc(C)c3n2)s1 the results were HKDC1 inh inactive, Diaphorase act inactive, G6PDH CS inactive, Diaphorase inh inactive, TbHK1 inh inactive, PfG6PD inh inactive and HKDC1 act conf inactive.
`CC(C)(C)N=C1NN=C(c2ccc(S(=O)(=O)N3CCCCC3)cc2)CS1` gave HKDC1 inh inactive, PfG6PD inh inactive and HKDC1 act conf inactive.
For Cc1sc(-c2ccccn2)nc1OC(=O)c1ccc(F)cc1F the results were HKDC1 inh inactive, Diaphorase act inactive, G6PDH CS inactive, Diaphorase inh inactive, TbHK1 inh inactive, PfG6PD inh inactive and HKDC1 act conf inactive.
`CNc1ccc(Br)cc(C(=O)/C=C/c2cc(OC)ccc2OC)c1=O` gave HKDC1 inh inactive, Diaphorase act inactive, G6PDH CS inactive, Diaphorase inh inactive, TbHK1 inh inactive and PfG6PD inh inactive.
CC(=NNC(=S)N1CC2CCC(CC2)C1)c1ccncn1 was read as HKDC1 inh inactive, PfG6PD inh inactive and HKDC1 act conf -61.
O=C(N[C@H](Cc1ccc(Cl)cc1)C(=O)O)OCC1c2ccccc2-c2ccccc21 was read as HKDC1 inh inactive and PfG6PD inh inactive.
For COc1ccc2cc(CCN3C(=O)c4ccccc4C3=O)c(=O)[nH]c2c1 the results were HKDC1 inh inactive, Diaphorase act inactive, G6PDH CS inactive, Diaphorase inh inactive, TbHK1 inh inactive and PfG6PD inh inactive.
For NC(=S)N/N=C/c1ccc(Br)o1 the results were HKDC1 inh inactive, Diaphorase act inactive, G6PDH CS inactive, Diaphorase inh inactive, TbHK1 inh inactive, PfG6PD inh inactive and HKDC1 act conf inactive.
CC(C(=O)O)N1C(=O)/C(=C/C=C/c2ccco2)SC1=S (stereo not given) was read as HKDC1 inh 56, Diaphorase act inactive, G6PDH CS inactive, Diaphorase inh inactive, TbHK1 inh inactive, PfG6PD inh inactive and HKDC1 act conf inactive.
`COC(=O)c1sc(NC(=O)c2cccc([N+](=O)[O-])c2)c(C(N)=O)c1C` gave HKDC1 inh inactive, Diaphorase act inactive, G6PDH CS inactive, Diaphorase inh inactive, TbHK1 inh inactive and PfG6PD inh inactive.
`CSc1nc(C)cc(C)c1C#N` gave HKDC1 inh inactive, Diaphorase act inactive, G6PDH CS inactive, Diaphorase inh inactive, TbHK1 inh inactive and PfG6PD inh inactive.
O=C(NCc1cccc(Cl)c1)c1ccc(CS(=O)Cc2ccccc2Cl)o1 (stereo not given) was read as HKDC1 inh inactive and PfG6PD inh inactive.
Cc1nonc1C(=O)N/N=C/c1ccc(O)cc1O was read as HKDC1 inh inactive, G6PDH CS inactive, TbHK1 inh inactive, PfG6PD inh inactive and HKDC1 act conf -34.
Screening COc1cc(/C=N/NC(=O)c2ccncc2)ccc1OCCN1CCCCC1 returned HKDC1 inh inactive, Diaphorase act inactive, G6PDH CS inactive, Diaphorase inh inactive, TbHK1 inh inactive and PfG6PD inh inactive.
Screening Cc1c(N=C2C=CC(=O)c3ccccc32)c(=O)n(-c2ccccc2)n1C returned HKDC1 inh 41.9, Diaphorase act inactive, G6PDH CS inactive, Diaphorase inh 58.1, TbHK1 inh inactive, PfG6PD inh 86.3 and HKDC1 act conf inactive.

Screening results: PubChem BioAssay, several laboratories
